JNK3 blocker – JNK3 kinase activity inhibitors, primary screen, biochemical, human, purified enzyme | HTS | inhibition, % at 8 µM | 0.61% of 60,000 active | AID 746, 2007; in the data active = inhibition above about 17%
S1P1 ag pot – S1P1 agonists and agonism potentiators, primary screen, cell-based, primary and confirmation screens, CRE-bla reporter. Sphingosine 1-phosphate receptor 1 (Homo sapiens), P21453. S1P1 CRE-bla cells, forskolin, beta-lactamase FRET, potentiator mode; S1P1 agonist co-added at EC20, 2 nM; 100% = saturating reference agonist, 0% = basal. activation, % at 9.5 µM. 0.57% of 56,000 active. AID 449, 2006;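 active = activation above a cutoff set at the mean activation of all tested compounds plus 3 SD, cut at about 54% in these data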;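 also: forskolin at 4 µM as EC80 and the EC20 agonist is SEW2871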
Target sequence (P21453 whole entry, looked up): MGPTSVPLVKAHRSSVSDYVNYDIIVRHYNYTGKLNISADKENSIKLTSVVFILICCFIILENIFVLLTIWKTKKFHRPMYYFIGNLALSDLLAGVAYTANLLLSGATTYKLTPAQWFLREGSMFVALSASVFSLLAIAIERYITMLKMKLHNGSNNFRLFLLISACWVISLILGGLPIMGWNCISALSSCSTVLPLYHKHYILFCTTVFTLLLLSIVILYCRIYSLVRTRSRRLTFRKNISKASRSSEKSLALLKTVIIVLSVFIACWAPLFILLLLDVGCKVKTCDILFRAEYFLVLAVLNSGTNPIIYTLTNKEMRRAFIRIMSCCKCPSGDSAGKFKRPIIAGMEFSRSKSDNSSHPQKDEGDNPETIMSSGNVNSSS
S1P3 agonist – human S1P3 receptor agonists, primary screen, cell-based, primary and confirmation, NFAT-BLA reporter. S1P3 NFAT-BLA reporter cells, agonism, FRET ratio; relative to 1 µM S1P, basal subtracted. activation, % at 4.5 µM. 0.1% of 60,000 active. AID 373, 2006;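 active = activation above the screen-wide mean plus 3 SD, cut at about 4.5% in these data, passing the limit was not always enough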
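material = human S1P3 NFAT-BLA reporter CHO cells | schedule = 4 h compound at 37 °C, 2 h substrate at RT | measured by = fluorescent BLA substrate, ex 405 nm, em 460/535 nm ratio | controls = 1 µM S1P reference | replication = primary once, confirmation triplicate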
M1 ag – M1 muscarinic receptor agonists, primary screen, CHO-M1 cells, Fluo-4 calcium, agonist mode; Muscarinic acetylcholine receptor M1; Fluo-4 calcium fluorescence; hits give high values; B-score at 10 µM; 3% of 64,000 active; AID 626, 2007;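 active = fluorescence rise, raw or as B-score row- and column-corrected plate score, outside the 99.7% band of its plate's samples, either direction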
Jurkat tox 60K – cytotoxicity toward Jurkat T cells, primary screen, cytotoxicity control, cell-based, Jurkat E6.1, 60K MLSMR library; Jurkat E6.1 viability, ATP luminescence, 48 h; inhibition, % at 4 µM; 1.2% of 56,000 active; AID 463, 2006;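 active = inhibition above the mean inhibition of all tested compounds plus 3 SD, cut at about 28% in these data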
M1 antag – antagonists of rat M1 muscarinic receptor; 3.4% of 64,000 active; CHO-M1 cells, Fluo-4 calcium, ACh EC80 antagonist mode; hits give low values; Muscarinic acetylcholine receptor M1 (Rattus norvegicus), P08482; AID 628, 2007; B-score at 10 µM;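 active = calcium fluorescence response, raw or row-and-column corrected B-score, differing from the plate sample mean either way at a set confidence level, mostly lower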
M1 antag conf – rat M1 muscarinic receptor antagonists, confirmation, CHO cells, Fluo-4 calcium, duplicate. shares compounds with M1 antag. ACh EC80 antagonism; hits give low values. calcium response (max-min fluorescence) at 10 µM. 43% of 1,700 active;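 active = calcium response below the same-plate mean of wells given acetylcholine alone at its 80%-effect dose, minus 3 SD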
mGluR4 antag – human mGluR4 response to M1 antagonist hits, M1 allosteric modulator project, cell-based, antagonist mode, secondary assay 1; 0.9% of 1,700 active; shares compounds with M1 antag; CHO-mGluR4 calcium flux, Fluo-4 fluorescence, glutamate EC80; hits give low values; fluorescence response (max-min) at 10 µM;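 active = fluorescence response below the plate's average for near-maximal glutamate wells, less 3 SD of those wells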;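 also: raw unnormalized fluorescence span taken in the window right after glutamate addition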
Large screens that a line does not name were inactive (follow-up assays come after a bar, where shown). Compounds with a hit are over-represented: about 7.4% of the library has one in this group of screens.

CC(CC1C(C#N)=C(N)SC(N)=C1C#N)c1ccccc1 (stereo not drawn)	none
CC1CCCCN1Cc1nc2c(c(=O)n(C)c(=O)n2C)n1CCCc1ccccc1 (stereo not drawn)	none
CCN(CC)CCN(CC)Cc1ccccc1Br	M1 antag -3.3 | M1 antag conf inactive | mGluR4 antag inactive
CC(C(=O)c1ccccc1)n1cnc2ccccc2c1=O (stereo not drawn)	M1 antag -10 | M1 antag conf inactive | mGluR4 antag inactive
O=C(O)c1cc(-c2cccs2)nc2cc3c(cc12)OCCO3	M1 antag -0.773 | M1 antag conf inactive | mGluR4 antag inactive
Cc1nc(CSc2nnc3scc(-c4ccc(Cl)cc4)n23)cs1	none (no result: JNK3 blocker, S1P1 ag pot, S1P3 agonist, Jurkat tox 60K)
O=C(O)C1CCC(=O)N1C1c2ccccc2Oc2ccccc21 (stereo not drawn)	none
CCOCCCNC(=O)NC12CC3CC(CC(C3)C1)C2	M1 antag -5.14 | M1 antag conf inactive | mGluR4 antag inactive
COC(=O)c1ccsc1NC(=O)CN1C(=O)CCC1=O	none
COc1ccccc1OCCn1c(C(C)O)nc2ccccc21 (stereo not drawn)	none
Cc1cc(O)c(C(C)C)cc1NS(=O)(=O)c1ccccc1	none
CCN1CCCC1CNC(=O)CSCc1nc(-c2ccccc2C)oc1C (stereo not drawn)	M1 antag -3.66 | M1 antag conf 308 | mGluR4 antag inactive
O=S(=O)(/C=C/c1ccccc1)Nc1ccc2c(c1)OCO2	none (no result: Jurkat tox 60K)
O=C(CN1C(=O)c2ccccc2S1(=O)=O)Nc1cccnc1	none
CN1CCc2c(c3c(n2C)CCN(C)[C@@H]3c2cccnc2)[C@H]1c1cccnc1	M1 antag -3.1 (no result: Jurkat tox 60K) | M1 antag conf inactive | mGluR4 antag inactive
C=CCc1ccccc1OCC(O)CN(C(C)C)C(C)C (stereo not drawn)	M1 antag -2 | M1 antag conf 382 | mGluR4 antag inactive
Fc1ccccc1N1CCN(CCCNc2ccc3nncn3n2)CC1	none
COc1ccc(-c2nnc(-c3cccs3)o2)cc1OC	none
Cc1onc(-c2c(Cl)cccc2Cl)c1C(=O)N1CCc2ccccc21	S1P3 agonist 7.4, M1 antag -8.3 | M1 antag conf 120 | mGluR4 antag inactive
CCc1sc(NC(=O)COC)nc1-c1ccccc1	M1 antag -5.9 | M1 antag conf 456 | mGluR4 antag inactive
Cc1cc(C)cc(N(CC(=O)NCc2cccnc2)S(C)(=O)=O)c1	none
CC1CCCN(CC(=O)Nc2ccc(S(=O)(=O)N3CCCCCC3)cc2)C1 (stereo not drawn)	M1 antag -2.1 | M1 antag conf 375 | mGluR4 antag inactive
CCSc1nnc(NC(=O)C(Cc2ccccc2)n2cccc2)s1 (stereo not drawn)	none
Cc1ccc2cc3cc(C(=O)NCCCN4CCc5ccccc5C4)oc3nc2c1	M1 antag -3.45 | M1 antag conf inactive | mGluR4 antag inactive
O=C(OCC(=O)N1CCOCC1)c1ccc2c(c1)OCCO2	none
O=C(Cn1cnc2ccccc21)OCC(=O)N1CCc2ccccc2C1	M1 antag -1.7 | M1 antag conf inactive | mGluR4 antag inactive
COc1cc(NC(=O)Cc2cccs2)cc(OC)c1	none (no result: S1P1 ag pot)
CC(C)(C)c1ccccc1OCC(=O)NCCC(=O)O	M1 antag -2.84 | M1 antag conf inactive | mGluR4 antag inactive
COC(=O)c1ccccc1NC(=O)NCC1CCCO1 (stereo not drawn)	M1 antag -1.9 | M1 antag conf inactive | mGluR4 antag inactive
O=C(C1CCC1)N1CCc2cc(S(=O)(=O)NC3CCCC3)ccc21	M1 antag -15 | M1 antag conf inactive | mGluR4 antag inactive
O=C(CCC(=O)Nc1ccc(Oc2ccccc2)cc1)NCCO	none
CCOC(=O)c1cc(C)n(CCCN2CCOCC2)c1C	M1 antag -1 | M1 antag conf 403 | mGluR4 antag inactive
CC1CCN(CC(C)OC(=O)c2ccc3c(c2)OCCO3)CC1 (stereo not drawn)	M1 antag -12 | M1 antag conf 92 | mGluR4 antag inactive
O=C(NCCN1CCCCCC1)C1CCC(CNS(=O)(=O)c2cccc3cccnc23)CC1 (stereo not drawn)	M1 antag -2 | M1 antag conf inactive | mGluR4 antag inactive
CC(C)(C#CCN1CCCC1)OCCC#N	none
COc1ccc(NC(=O)C2=C(C)Nc3ncnn3C2c2ccccc2C(F)(F)F)c(OC)c1 (stereo not drawn)	none
CCn1c(SCC(=O)Nc2c(C)n(C)n(-c3ccccc3)c2=O)nnc1-c1cccc(C)c1	M1 antag -1.9 | M1 antag conf inactive | mGluR4 antag inactive
CSc1cccc(NS(=O)(=O)c2cccc3nsnc23)c1	none (no result: JNK3 blocker, S1P1 ag pot, S1P3 agonist, Jurkat tox 60K)
COc1ccccc1-c1c(C)nn2c(NCCN3CCCC3)cc(C)nc12	M1 antag -1.9 | M1 antag conf inactive | mGluR4 antag inactive
CCCCN(C)CCNC(=O)c1ccc2c(c1)NC(=O)C(N1CCCCC1)S2 (stereo not drawn)	none
CCC1Oc2ccccc2N(CC(=O)NCCN2CCc3ccccc3C2)C1=O (stereo not drawn)	M1 antag -1.74 | M1 antag conf 583 | mGluR4 antag inactive
O=C(c1cc(-c2ccco2)on1)N1CCN(c2ccccc2)CC1	none
CN1CCN(C2=C(Cl)C(=O)N(Cc3ccccc3)C2=O)CC1	M1 antag -5.6 | M1 antag conf 226 | mGluR4 antag inactive
C=CCc1ccccc1OCC(O)CNC (stereo not drawn)	none
COc1cc(NC(=O)c2cccs2)cc(OC)c1	M1 antag -3.4 | M1 antag conf inactive | mGluR4 antag inactive
CN(C)S(=O)(=O)c1cccc(-c2nnc(SCc3ccc4c(c3)OCCO4)o2)c1	M1 antag -12.5 | M1 antag conf inactive | mGluR4 antag inactive
CCOC(=O)C1CCN(S(=O)(=O)c2cccc(-c3cn4ccccc4n3)c2)CC1	M1 antag -3.07 | M1 antag conf inactive | mGluR4 antag inactive
O=C(CSc1ncn[nH]1)N1CCN(c2nnc(-c3ccccc3)c3ccccc23)CC1	M1 antag -2.9 | M1 antag conf 497 | mGluR4 antag inactive

Bioassay records (PubChem BioAssay)
